Compounds with a hit are over-represented: about 3.2% of the library has one in this group of screens.
PLK1 inh – PLK1 (human) kinase inhibition; P53350; recombinant PLK1 kinase, TR-FRET peptide phosphorylation; inhibition, % at 10 µM; actives 0.53% (n = 97,000); AID 619;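 active = inhibition of 50% or more in the single-concentration screen; inactive = inhibition below 50%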;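 note: 0% = DMSO max control and 100% = H-89 dihydrochloride min control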
EphB4 ephrin blk – EphB4-ephrin-B2 interaction antagonism | EphB4 LBD / TNYL-RAW-Alexa532 peptide, fluorescence polarization | inhibition, % at 7 µM | actives 0.15% (n = 97,000) | AID 720;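 active = inhibition above the screen-wide mean inhibition plus 3 SD, cut at about 15% in these data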;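 note: 0% = DMSO wells and 100% = excess unlabeled TNYL-RAW peptide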
HIV Rev-RRE inh – HIV Rev-RRE protein-RNA interaction inhibition; P05866; Rev peptide-RRE RNA binding, FRET; inhibition, % at 8 µM; actives 0.79% (n = 97,000);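 active = inhibition above the screen-wide mean plus 3 SD, cut at about 35% in these data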;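 note: 0% = median DMSO wells and 100% = median Neomycin B control wells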
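Test system: Cy5-tagged RRE RNA duplex with fluorescein-tagged Rev peptide; Probe or stimulus: labelled Rev peptide; Schedule: 5 min preincubation and 15 min binding, 25 °C; Signal: FRET fluorescence readout; Evaluation: % inhibition from 671/540 nm acceptor-to-donor ratio, scaled between controls; Control set: DMSO and neomycin B.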
DAT uptake mod – changed human dopamine transporter uptake under cocaine IC80; actives 1.3% (n = 110,000); B-score at 10 µM; AID 449768; LLC-PK1 hDAT cells, [14C]-dopamine uptake with cocaine IC80; actives deviate in either direction; Q01959;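 active = Z score or B-score, a plate-position-corrected score, falls beyond the plate's 99.7% confidence bounds, in either direction; inactive = both scores lie inside the 99.7% bounds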;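 note: scored against the spread of the other compound wells on the same plate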
PLK1 PBD inh – blocks phosphopeptide binding to human Plk1 polo box domain; inhibition, %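 (tested at about 20 µM)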; Plk1 PBD phosphopeptide binding, fluorescence polarization; AID 693; P53350; actives 0.13% (n = 97,000); in the data active = inhibition above about 34%, passing the limit was not always enough
FAK blocker – inhibitors of human focal adhesion kinase. actives 0.84% (n = 97,000). biochemical FAK kinase activity assay. inhibition, %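 (tested at 7 µM)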; in the data active = inhibition above about 19%;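 note: 0% = DMSO and 100% = reference compound high control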
PLK1 inh conf – PLK1 (human) kinase inhibition, confirmed. shares compounds with PLK1 inh. recombinant PLK1 kinase, TR-FRET peptide phosphorylation. inhibition, % at 10 µM. actives 20% (n = 210);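 active = inhibition at or above 50% in each of two repeat confirmation tests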;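 note: 0% = DMSO max control and 100% = H-89 kinase-blocked min control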
TR-FRET interf – Plk1 assay compound interference counter-screen hit | Plk1 TR-FRET assay interference, compound added post-reaction | AID 756 | shares compounds with PLK1 inh | 210 tested, under 10 active | inhibition (interference), % at 10 µM;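 active = both duplicate runs show 50% or greater inhibition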;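 note: 0% = DMSO max control and 100% = H-89 min control inhibited reaction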
Active calls of the source: *; / = no result shown.

SMILES | PLK1 inh | EphB4 ephrin blk | HIV Rev-RRE inh | DAT uptake mod | PLK1 PBD inh | FAK blocker | PLK1 inh conf | TR-FRET interf
CC(C)(C)OC(=O)N1CCC(C(=O)N[C@@H](Cc2ccccc2)C(=O)O)CC1 | -7 | 0 | 0 | -1.1 | 8 | -2 | / | /
CC(=O)c1oc2ccccc2c1NC(=O)CN1CCCCC1 | -8 | 3 | 6 | 0.31 | -6 | 2 | / | /
CCSc1nnc(NC(=O)CSc2nnc(-c3c[nH]c4ccccc34)n2C)s1 | 76* | 3 | 5 | -0.59 | 24 | -2 | -3 | -46
CCC(Oc1ccccc1)C(=O)Nc1ccccn1 (stereo unspecified) | -6 | 2 | 3 | 0.88 | 10 | -2 | / | /
Cn1c(NC(=O)c2ccccc2C(F)(F)F)cc(=O)n(C)c1=O | 76* | -4 | 4 | 0.15 | 0 | -2 | 4 | -59
Cc1ccc2[nH]c(=O)c(C3C(C#N)=C(N)Oc4c3ccc3cccnc43)cc2c1 (stereo unspecified) | 18 | 7 | 6 | 1.5 | -1 | 1 | / | /
COc1ccc(-c2ccc(C#N)c(OC(=O)c3c(Cl)cccc3Cl)n2)cc1 | -2 | 2 | 6 | 0.1 | -6 | -1 | / | /
Cc1ccccc1OCC1Cc2c(nc(N)c(C#N)c2N)O1 (stereo unspecified) | 12 | -4 | 9 | -0.024 | -13 | 2 | / | /
COC(=O)c1sc2nc(CSc3nc4ccc(C)cc4[nH]3)[nH]c(=O)c2c1C | 71* | 1 | 18 | -0.29 | -9 | 1 | 42 | -43
CCN(CC)c1nc(=S)nc(NC(C)(C)C)[nH]1 | 2 | -1 | 0 | 0.0018 | -1 | 4 | / | /
COC(=O)C1(S(=O)(=O)c2ccc(C)cc2)CCOCC1 | -18 | -3 | 6 | 0.5 | 3 | -9 | / | /
COC(=O)c1ccc(CSc2nnc(-c3c[nH]c4ccccc34)n2C)o1 | 71* | -5 | 3 | 0.53 | 5 | -4 | -13 | -55
C=CCSc1nnc(-c2cc(Br)ccc2N)c(=O)[nH]1 | 71* | 0 | 5 | -0.87 | -24 | -2 | -11 | -61
CN=c1scc(C)n1/N=C/c1ccc(O)c(O)c1O | 82* | 2 | 5 | -0.46 | 22 | 1 | 85* | 70*
CC(CNCc1ccc2c(c1)OCO2)NCc1ccc2c(c1)OCO2 (stereo unspecified) | 74* | -5 | 3 | 0.97 | -2 | -2 | -13 | -50
NC(=O)CSc1nnc(-c2ccncc2)n1-c1ccc(Cl)cc1 | 73* | -10 | 2 | 0.076 | 0 | -7 | -9 | -49
Cc1ncc([N+](=O)[O-])n1CCOC(=O)Nc1ccc(Cl)c(Cl)c1 | 84* | 7 | 8 | -0.15 | 10 | 2 | 71* | -55
CSc1ccc(CNc2ccc(Cl)cc2)cc1 | -12 | -9 | -4 | -0.58 | 9 | -6 | / | /
COCCn1c(SCC(N)=O)nnc1-c1c[nH]c2ccccc12 | 71* | 2 | 7 | 0.16 | -31 | 0 | 6 | -46
Cc1cc(C(C#N)c2cccc(Cl)c2)n2ncnc2n1 (stereo unspecified) | 71* | 1 | 0 | / | 26 | -6 | 63* | -55
CCc1ccc(N(CC(=O)NC2CCCCC2)S(=O)(=O)c2c(C)noc2C)cc1 | 74* | 1 | -1 | -0.26 | 12 | -7 | -8 | -59
Cc1cccc(NC(=O)CSc2ncnc3nc[nH]c23)c1C | 16 | -1 | 2 | -1.4 | 24 | -10 | / | /
Cc1onc(-c2ccccc2)c1C(=O)NC(C)C | 78* | -4 | 7 | 0.027 | -6 | 4 | -4 | -47
CC(C)(C)OC(=O)N1CC2Cc3[nH]c(=O)ccc3C(C2)C1 (stereo unspecified) | -8 | 10 | 6 | -0.068 | -21 | -1 | / | /
CCOC(=O)c1cnc2ccc(C(=O)OC)cc2c1NCc1ccco1 | -10 | -6 | 3 | -0.065 | 4 | 11 | / | /
COc1cc(CCCN2C(N)=NC[C@H]2Cc2ccc(O)cc2)cc(OC)c1OC | / | / | / | 0.19 | / | / | / | /
COc1cccc(-c2nnc(SCC(=O)Nc3ccc(S(N)(=O)=O)cc3)n2C)c1 | 110* | -7 | -1 | -0.73 | -30 | -3 | -8 | -54
Cc1ccc(-c2ccc(CCC(=O)O)n2Cc2ccco2)cc1 | -26 | -1 | 1 | 0.72 | 0 | -1 | / | /

Screening data (PubChem BioAssay)
